Tests used:
[1] = system: Mus musculus; assay: Antidiabetic activity in KKAy mouse assessed as reduction of blood glucose level at 30 to 75 mg/kg, sc bid for 4 days measured on day 2 relative to control; type: functional; design: scale not given: the % may be the effect or the level left; details: dose mg/kg 30-75; route subcutaneous
Outline: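 Hyperglycemic KKAy mice injected s.c. twice daily for 4 days with compound at 30 or 75 mg/kg suspended in sesame oil; controls received sesame oil (150 µl). Blood glucose measured at the indicated times, with day-zero levels taken as 100%. n=10 per group, mean ± SEM, compared with oil-treated group.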

[2] = molecular target: 5'-AMP-activated protein kinase catalytic subunit alpha-2 (Rattus norvegicus) (UniProt Q09137); assay: Activation of AMPK in rat L6 cells assessed as ACC phosphorylation at Ser79 at 250 mM after 40 mins by Western blot analysis relative to control; type: cell-based
Chain of 5'-AMP-activated protein kinase catalytic subunit alpha-2 (Rattus norvegicus) (Q09137 whole entry): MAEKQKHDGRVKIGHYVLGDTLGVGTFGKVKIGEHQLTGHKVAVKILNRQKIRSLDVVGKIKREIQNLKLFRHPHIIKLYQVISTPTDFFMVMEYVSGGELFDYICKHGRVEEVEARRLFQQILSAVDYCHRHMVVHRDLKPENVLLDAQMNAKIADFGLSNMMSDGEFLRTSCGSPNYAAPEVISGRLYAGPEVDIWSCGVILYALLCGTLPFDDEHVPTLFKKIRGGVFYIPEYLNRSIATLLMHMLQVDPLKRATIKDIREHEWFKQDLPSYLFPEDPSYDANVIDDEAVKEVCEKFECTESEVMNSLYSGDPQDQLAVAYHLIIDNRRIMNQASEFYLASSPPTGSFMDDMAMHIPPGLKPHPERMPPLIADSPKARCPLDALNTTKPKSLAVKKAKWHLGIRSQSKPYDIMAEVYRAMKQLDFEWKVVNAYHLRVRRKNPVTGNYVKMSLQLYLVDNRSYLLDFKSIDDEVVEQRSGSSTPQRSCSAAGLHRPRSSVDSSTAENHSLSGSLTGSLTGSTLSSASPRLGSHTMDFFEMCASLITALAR
Outline: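 Fully differentiated L6 myotubes, preincubated 3 h with or without 5 μM Compound C. Test agents: compound at 25 μM for 3 h, sorbitol 250 mM for 40 min, AICAR 4 mM for 30 min. Whole-cell lysates probed by Western blot for pSer79-ACC, ACC, pThr642-AS-160, AS-160 and α-tubulin; band densities summarized, n=3, vs respective controls.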

fold change (FC) [2]: 2.56
SMILES: CCOc1ccc2nc(SCc3nc4ccccc4s3)sc2c1
Activity [1]: 45%

From ChEMBL document CHEMBL2396611, “Synthesis and mechanism of hypoglycemic activity of benzothiazole derivatives” (J Med Chem, 2013)
